According to ChEMBL document CHEMBL1126765, “Analogues of capsaicin with agonist activity as novel analgesic agents; structure-activity studies. 1. The aromatic "A-region"” (J Med Chem, 1993):

How the values were obtained:
[1] = species: Rattus norvegicus; test: In vitro effective concentration for [Ca2+] uptake and accumulation of [Ca2+] in neonatal rat cultured spinal sensory neurons; type: functional
Procedure, shortened: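 Newborn rat DRG neurones dissociated with collagenase then 2.5 mg/mL trypsin at 37 °C, plated with 1 μg/mL NGF, 10^-4 M cytosine arabinoside for 48 h; used at 3-7 days. Cells washed in Ca-free HEPES BSS pH 7.4, then given compound plus 10 μCi/mL 45Ca2+ with 1% DMSO for 10 min at room temperature. SDS-extracted, scintillation counted. Sigmoidal fit; ≥6 replicates, ≥2 experiments; mean ± SEM.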

[2] = species: Cavia porcellus; test: In vitro contraction in guinea pig ileum equivalent to 50% capsaicin response; type: functional
Procedure, shortened: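 Male Dunkin-Hartley guinea pig ileum segments in Tyrode's solution at 37 °C, gassed 95% O2/5% CO2, isometric recording, 1 h equilibration under 0.5 g tension. […] doses given at 1 h intervals with frequent washes. Contraction amplitude expressed as % of maximal capsaicin response; EC50 = concentration giving 50% of that response; mean ± SEM from at least four tissues.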

[3] = test system: Mus musculus; test: In vivo analgesic activity, mouse tail flick latency in antinociceptive assay; type: functional
Procedure, shortened: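 Female CD-1 mice, about 20 g, fasted overnight. Drug or vehicle given s.c. into the back of the neck, 10 per group. Tail flick latency to a focused light beam measured 1 h later at 3.5 cm from the tip, 30 s cutoff. % analgesia = (drug − vehicle latency)/(30 s − vehicle latency); ED50 = dose giving 50% analgesia. Mann-Whitney U or Dunnett's test.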

[4] = Acid dissociation constant was determined; type: ADME

SMILES: CCCCCCCCNC(=O)Cc1cc(OC)c(O)c(OC)c1
- EC50 [1]: > 100 µM

SMILES: CCCCCCCCNC(=O)Cc1ccc(OC)c(O)c1
- EC50 [1]: 1.82 µM

SMILES: CCCCCCCCC(=O)NCc1cccnc1
- EC50 [1]: > 100 µM

SMILES: CCCCCCCCNC(=O)Cc1ccc2c(c1)OCO2
- EC50 [1]: > 100 µM

SMILES: CCCCCCCCC(=O)NCc1cc(O)cc(OC)c1
- EC50 [1]: > 100 µM

SMILES: CCCCCCCCC(=O)NCc1ccc(C(=O)O)cc1
- EC50 [1]: > 100 µM

SMILES: CCCCCCCCC(=O)NCc1ccc(OC)c(OC)c1
- EC50 [1]: 6.41 µM
- EC50 [2]: 1.15 µM
- ED50 [3]: > 50 µmol/kg

SMILES: CCCCCCCCC(=O)NCc1ccc(S)c(OC)c1
- EC50 [1]: > 100 µM

SMILES: CCCCCCCCC(=O)NCc1ccc(N)c(OC)c1
- EC50 [1]: > 10 µM

SMILES: CCCCCCCCC(=O)NCc1ccc2c(c1)OCO2
- EC50 [1]: > 100 µM

SMILES: CCCCCCCCNC(=O)Cc1ccc(O)c(N)c1
- pKa [4]: 10
- EC50 [1]: > 100 µM

SMILES: CCCCCCCCC(=O)NCc1ccncc1
- EC50 [1]: 28 µM

SMILES: CCCCCCCCNC(=O)Cc1ccc(O)cc1
- pKa [4]: 10.2
- EC50 [1]: 6.5 µM
- EC50 [2]: 2.75 µM
- ED50 [3]: > 50 µmol/kg

SMILES: CCCCCCCCNC(=O)Cc1ccc(O)c(OC)c1OC
- EC50 [1]: > 100 µM

SMILES: CCCCCCCCC(=O)NCc1cccc(OC)c1
- EC50 [1]: > 100 µM

SMILES: CCCCCCCCNC(=O)Cc1ccc2ncccc2c1
- EC50 [1]: > 100 µM

SMILES: CCCCCCCCC(=O)NCc1cc(=O)c(O)co1
- EC50 [1]: > 100 µM

SMILES: CCCCCCCCC(=O)NCc1ccc([N+](=O)[O-])c(OC)c1
- EC50 [1]: 7.91 µM

SMILES: CCCCCCCCNC(=O)Cc1cccc(OC)c1
- EC50 [1]: > 100 µM

SMILES: CCCCCCCCNC(=O)Cc1ccc(O)c(C)c1
- pKa [4]: 10.6
- EC50 [1]: > 100 µM

SMILES: CCCCCCCCNC(=O)Cc1ccc(O)c(OCC)c1
- pKa [4]: 10.4
- EC50 [1]: 4.34 µM
- EC50 [2]: 4.96 µM
- ED50 [3]: > 50 µmol/kg

SMILES: CCCCCCCCNC(=O)Cc1ccc(O)c(NC(C)=O)c1
- pKa [4]: 9.7
- EC50 [1]: > 100 µM

SMILES: COc1cc(CNC(=O)CCCC/C=C/C(C)C)ccc1O [CAPSAICIN]
- EC50 [1]: 0.3 µM
- EC50 [2]: 0.26 µM
- ED50 [3]: 15 µmol/kg

SMILES: CCCCCCCCC(=O)NCc1ccccc1 [NONANOIC ACID BENZYLAMIDE]
- EC50 [1]: > 100 µM

SMILES: CCCCCCCCC(=O)NCc1ccc2[nH]ccc2c1
- EC50 [1]: > 100 µM

SMILES: CCCCCCCCC(=O)NCc1ccc(OC)cc1
- EC50 [1]: > 100 µM
- EC50 [2]: 22.2 µM
- ED50 [3]: > 50 µmol/kg

SMILES: CCCCCCCCC(=O)NCc1ccccc1OC
- EC50 [1]: > 100 µM

SMILES: CCCCCCCCC(=O)NCc1ccc(O)c(O)c1O
- EC50 [1]: 7.64 µM

SMILES: CCCCCCCCC(=O)NCc1ccc(O)c(OC)c1 [NONIVAMIDE]
- EC50 [1]: 0.55 µM
- EC50 [2]: 0.4 µM
- ED50 [3]: 5 µmol/kg

SMILES: CCCCCCCCNC(=O)Cc1ccc(O)c(O)c1
- pKa [4]: 9.2
- EC50 [1]: 0.41 µM
- EC50 [2]: 0.33 µM
- ED50 [3]: 50 µmol/kg

SMILES: CCCCCCCCNC(=O)Cc1ccc(O)c(OC)c1
- pKa [4]: 9.9
- EC50 [1]: 0.3 µM
- EC50 [2]: 0.33 µM
- ED50 [3]: 9.2 µmol/kg

SMILES: CCCCCCCCC(=O)NCc1ccc(O)cc1OC
- EC50 [1]: > 100 µM

SMILES: CCCCCCCCNC(=O)Cc1ccc(O)c2c1OCCO2
- EC50 [1]: > 100 µM

SMILES: CCCCCCCCC(=O)NCc1ccnc(OC)c1
- EC50 [1]: 31.5 µM

SMILES: CCCCCCCCNC(=O)Cc1ccc(O)c([N+](=O)[O-])c1
- pKa [4]: 7.7
- EC50 [1]: 1.04 µM
- EC50 [2]: 2.78 µM
- ED50 [3]: > 50 µmol/kg

SMILES: CCCCCCCCNC(=O)Cc1ccc(O)c(Cl)c1
- pKa [4]: 9
- EC50 [1]: 0.26 µM
- EC50 [2]: 0.68 µM
- ED50 [3]: > 50 µmol/kg

SMILES: CCCCCCCCNC(=O)Cc1ccc(OC)c(C)c1
- EC50 [1]: > 100 µM

SMILES: CCCCCCCCC(=O)NCc1cc[n+]([O-])cc1
- EC50 [1]: > 100 µM

SMILES: CCCCCCCCC(=O)NCc1cccc(O)c1
- EC50 [1]: > 100 µM

SMILES: CCCCCCCCC(=O)NCc1cc(OC)c(OC)c(OC)c1
- EC50 [1]: > 100 µM

SMILES: CCCCCCCCC(=O)NCc1ccc(O)c(O)c1
- EC50 [1]: 0.63 µM
- EC50 [2]: 0.22 µM
- ED50 [3]: 20 µmol/kg

SMILES: CCCCCCCCC(=O)NCc1cc(OC)c(O)cc1OC
- EC50 [1]: > 100 µM
